In brackets after ≈: the same amount, converted by molar mass. Activity calls are given as the source filed them. The rule behind the calls is not given here.
Columns and labels:
Staphylococcus aureus [1] = assay: Antibacterial activity against methicillin-sensitive Staphylococcus aureus ATCC 6358 after 24 hrs by broth microdilution method; assay type: functional; conditions: ATCC 6358, 24 h
Procedure, shortened: (§1)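 Strains were kept on Mueller-Hinton agar at 4 °C and grown in MH broth at 37 °C for 18 h. Broth microdilution followed NCCLS, with serial dilutions over 0.125–128 μg/mL and an inoculum of 10^5 CFU/mL set by the 0.5 McFarland standard. Plates were incubated at 37 °C for 24 h, then p-iodonitrotetrazolium violet (0.5 mg/mL) was added. MIC was the lowest concentration without red colour.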

Staphylococcus aureus [2] = assay: Antibacterial activity against beta-lactamase producing methicillin-resistant Staphylococcus aureus ATCC 11632 after 24 hrs by broth microdilution method; assay type: functional; conditions: ATCC 11632, 24 h; procedure, shortened: as §1
Staphylococcus aureus [3] = assay: Antibacterial activity against methicillin-resistant Staphylococcus aureus ATCC 33591 after 24 hrs by broth microdilution method; assay type: functional; conditions: ATCC 33591, 24 h; procedure, shortened: as §1
Staphylococcus aureus [4] = assay: Antibacterial activity against methicillin-resistant Staphylococcus aureus ATCC 43300 after 24 hrs by broth microdilution method; assay type: functional; conditions: ATCC 43300, 24 h; procedure, shortened: as §1
Candida albicans = assay: Antifungal activity against Candida albicans ATCC 10231 after 24 hrs by agar dilution method; assay type: functional
Procedure, shortened: (§2)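 Agar dilution on Sabouraud glucose agar with 2-fold dilutions from 128 to 0.5 μg/mL and final DMSO below 2% (v/v). Inocula were spotted with a 0.005 mL loop: C. albicans at 10^5 cells/mL and filamentous fungi at 10^6 spores/mL. Plates were incubated at 29 °C in duplicate, for 24 h (C. albicans, A. niger) or 72 h (dermatophytes).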

[5] = system: Trichophyton mentagrophytes; assay: Antifungal activity against Trichophyton mentagrophytes ATCC 28185 after 72 hrs by agar dilution method; assay type: functional; conditions: ATCC 28185, 72 h; procedure, shortened: as §2
Trichophyton rubrum = assay: Antifungal activity against Trichophyton rubrum ATCC 28188 after 72 hrs by agar dilution method; assay type: functional; conditions: ATCC 28188, 72 h; procedure, shortened: as §2
Aspergillus niger = assay: Antifungal activity against Aspergillus niger ATCC 10335 after 24 hrs by agar dilution method; assay type: functional; conditions: ATCC 10335, 24 h; procedure, shortened: as §2
Escherichia coli = assay: Antibacterial activity against Escherichia coli ATCC 25922 at 128 ug/ml after 24 hrs by broth microdilution method; assay type: functional, organism-based
Procedure, shortened: (§3)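 Strains kept on Mueller-Hinton agar at 4 °C, grown in MH broth at 37 °C for 18 h before testing. NCCLS standard broth microdilution, serial dilution over 0.125−128 μg/mL. Inoculum set to 10^5 CFU/mL by 0.5 McFarland standard. Plates incubated at 37 °C for 24 h, then p-iodonitrotetrazolium violet (0.5 mg/mL) added. Red colour marks viable cells; growth at the top concentration scored.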

Proteus mirabilis = assay: Antibacterial activity against Proteus mirabilis ATCC 43071 at 128 ug/ml after 24 hrs by broth microdilution method; assay type: functional, organism-based; procedure, shortened: as §3
Salmonella typhi = assay: Antibacterial activity against Salmonella typhi ATCC 06539 at 128 ug/ml after 24 hrs by broth microdilution method; assay type: functional, organism-based; conditions: Salmonella enterica subsp. enterica serovar Typhi; procedure, shortened: as §3

| Compound | MIC (Staphylococcus aureus [1]) [µg/mL] | MIC (Staphylococcus aureus [2]) [µg/mL] | MIC (Staphylococcus aureus [3]) [µg/mL] | MIC (Staphylococcus aureus [4]) [µg/mL] | MIC (Candida albicans) [µg/mL] | MIC [5] [µg/mL] | MIC (Trichophyton rubrum) [µg/mL] | MIC (Aspergillus niger) [µg/mL] | Activity (Escherichia coli) | Activity (Proteus mirabilis) | Activity (Salmonella typhi) | MIC (Candida albicans; ATCC 10231, 24 h) [µg/mL] |
| --- | --- | --- | --- | --- | --- | --- | --- | --- | --- | --- | --- | --- |
| CC1(C)S[C@@H]2[C@H](NC(=O)[C@H](N)c3ccccc3)C(=O)N2[C@H]1C(=O)O [AMPICILLIN] | 2 (≈ 5.72 µM) | 64 (≈ 183 µM) | 128 (≈ 366 µM) | 128 (≈ 366 µM) | – | – | – | – | – | – | – | – |
| NYSTATIN | – | – | – | – | 8 | – | – | – | – | – | – | – |
| Cc1onc(-c2ccccc2)c1C(=O)N[C@@H]1C(=O)N2[C@@H]1SC(C)(C)[C@@H]2C(=O)O [OXACILLIN] | 2 (≈ 4.98 µM) | 32 (≈ 79.7 µM) | 128 (≈ 319 µM) | 128 (≈ 319 µM) | – | – | – | – | – | – | – | – |
| O=C(N[C@H](CO)[C@H](O)c1ccc([N+](=O)[O-])cc1)C(Cl)Cl [CHLORAMPHENICOL] | 1 (≈ 3.09 µM) | 2 (≈ 6.19 µM) | 2 (≈ 6.19 µM) | 2 (≈ 6.19 µM) | – | – | – | – | – | – | – | – |
| Clc1ccc(COC(Cn2ccnc2)c2ccc(Cl)cc2Cl)c(Cl)c1 (configuration not stated) [MICONAZOLE] | – | – | – | – | – | 2 (≈ 4.81 µM) | 2 (≈ 4.81 µM) | 16 (≈ 38.4 µM) | – | – | – | – |
| COc1cc2c(=O)onc3c2c(c1OC)-c1cccc(OC)c1[C@@H]3SCC(N)=O | 0.5 (≈ 1.21 µM) | 0.25 (≈ 0.603 µM) | 0.25 (≈ 0.603 µM) | 0.25 (≈ 0.603 µM) | – | 1 (≈ 2.41 µM) | 1 (≈ 2.41 µM) | 25 (≈ 60.3 µM) | inactive | inactive | inactive | 25 (≈ 60.3 µM) |

Reference: ChEMBL document CHEMBL4130579, “Sulfur-Containing Aristoloxazines and Other Constituents of the Roots of Aristolochia orbicularis” (2017)
